In the library only some 0.99% were active in any assay of this set; here they are far more common.
NPR2 activator – GC-B (human) receptor activation | AID 1920062 | P20594 | activation, % at 10 µM | HEK293-GC-B cells, CNP EC30, cGMP TR-FRET; 0% at EC30 CNP, 100% saturating CNP | 370,000 tested, 0.11% active;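 active = activation at 10 µM reaching about 35% in either raw or pattern-adjusted values, limit read from the data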
GC-A act – GC-A (human) enzyme activation; 370,000 tested, 0.14% active; activation, % at 10 µM; P16066; HEK293 GC-A cells, cGMP TR-FRET, EC30 ANP; 0% at EC30 ANP, 100% saturating ANP; in the data active = activation above about 40%
Target sequence (P16066 whole entry, looked up): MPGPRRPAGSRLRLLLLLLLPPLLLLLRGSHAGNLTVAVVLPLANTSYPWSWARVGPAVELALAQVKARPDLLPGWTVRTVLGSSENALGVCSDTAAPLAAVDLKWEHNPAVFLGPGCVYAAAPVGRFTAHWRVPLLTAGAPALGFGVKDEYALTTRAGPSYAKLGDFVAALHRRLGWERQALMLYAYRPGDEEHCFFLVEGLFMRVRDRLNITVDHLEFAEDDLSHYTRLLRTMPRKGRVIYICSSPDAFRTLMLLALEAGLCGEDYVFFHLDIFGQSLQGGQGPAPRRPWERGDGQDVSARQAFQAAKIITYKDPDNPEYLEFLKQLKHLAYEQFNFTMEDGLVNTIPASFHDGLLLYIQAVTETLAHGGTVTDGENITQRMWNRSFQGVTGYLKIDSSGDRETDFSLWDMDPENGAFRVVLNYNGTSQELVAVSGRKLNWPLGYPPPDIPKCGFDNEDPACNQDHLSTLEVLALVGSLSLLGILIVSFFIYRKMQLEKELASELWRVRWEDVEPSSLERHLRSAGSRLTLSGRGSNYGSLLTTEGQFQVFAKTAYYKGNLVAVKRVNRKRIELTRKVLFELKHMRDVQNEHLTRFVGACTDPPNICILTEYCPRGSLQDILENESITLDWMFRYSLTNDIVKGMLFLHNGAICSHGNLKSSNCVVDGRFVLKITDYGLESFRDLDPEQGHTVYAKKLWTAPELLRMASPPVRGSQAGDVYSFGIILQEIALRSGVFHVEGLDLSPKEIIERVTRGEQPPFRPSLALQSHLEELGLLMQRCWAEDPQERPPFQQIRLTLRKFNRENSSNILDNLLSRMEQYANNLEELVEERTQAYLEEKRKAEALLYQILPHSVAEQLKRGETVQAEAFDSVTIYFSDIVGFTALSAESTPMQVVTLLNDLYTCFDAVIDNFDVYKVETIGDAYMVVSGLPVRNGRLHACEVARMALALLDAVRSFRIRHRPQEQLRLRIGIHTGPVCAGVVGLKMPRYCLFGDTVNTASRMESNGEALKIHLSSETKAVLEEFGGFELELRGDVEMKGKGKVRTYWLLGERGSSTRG
CASP6 VEID inh – inhibitors of human caspase-6 | purified caspase-6, Z-VEID-R110 cleavage fluorescence | P55212 | 350,000 tested, 0.53% active | inhibition, % at 12.5 µM;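 active = mean inhibition across replicates at least about 35%, with every replicate also reaching that limit, limit read from the data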;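 also: 0% = median of neutral control wells and 100% = no fluorescence left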
FN deposit inh – fibronectin deposition inhibition; AH1F fibroblasts, Alexa488-fibronectin deposition fluorescence, overnight; inhibition, % at 12.6 µM; 350,000 tested, 0.086% active;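 active = mean inhibition across replicates of 30% or more, regardless of how many single replicates reach that level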;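 also: positive control wells lacked labelled fibronectin entirely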
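material = AH1F fibroblast monolayer depositing Alexa488-labelled fibronectin into matrix | amount = 10000 AH1F cells/well | buffer or medium = DMEM plus 2% serum, read in PBS | incubation = 1 h cell adhesion before compound, then overnight fibronectin incubation | detection = fluorescence at 485 nm excitation, 525 nm emission | evaluation = percent inhibition as loss of matrix-bound fibronectin fluorescence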
NSD2 inh – NSD2 (human) methyltransferase inhibition. AID 743445. O96028. NSD2 peptide methylation, AlphaScreen, 120 min. 310,000 tested, 0.54% active. inhibition, % at 12.5 µM; in the data active = inhibition above about 50%
CaV13 ICDI inh – Primary screen for inhibitors of IQ motif and Ca2+-dependent inactivation inhibitor domain binding in CACNA1D, Förster resonance energy transfer in living cells, …. AID 743397. HEK cells, CFP/YFP FRET ICDI-IQ, plate reader, 10 min; percent FRET-ratio fall versus neutral wells. 340,000 tested, 0.098% active. inhibition, % at 12.3 µM;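 active = mean replicate inhibition of at least 30% and at least 1% of replicates passing that level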;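 also: 0% = median of the neutral control wells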
AlphaScreen art – AlphaScreen assay artifact in NSD2 counter-screen | shares compounds with NSD2 inh | AlphaScreen artifact counterscreen, preloaded methylated H4 peptide | AC35, µM (doses to about 10 µM), for inactives: at the top dose activity change, negative = signal loss | 1,500 tested, 9.4% active; call rule not given here
Numbers without * were called inactive; x = not tested or not shown.

SMILES	NPR2 activator	GC-A act	CASP6 VEID inh	FN deposit inh	NSD2 inh	CaV13 ICDI inh	AlphaScreen art
CCOC(=O)c1c2c(n(Cc3ccccc3)c1C)C(=O)C(=O)c1ccccc1-2	23	17	12	30*	63*	-5	9.3µM*
O=C(N[C@@H]1CC[C@H](CCn2cc(-c3ccccc3)nn2)O[C@@H]1CO)c1cnccn1	x	x	4	-7	x	x	x
N#C/C(=C\c1ccc(O)c(O)c1)C(=O)Nc1cccc2ncccc12	-11	-6	58*	1	115*	3	4.8µM*
C[C@@H]1CN([C@H](C)CO)C(=O)c2ccccc2-c2ccccc2CO[C@@H]1CN(C)C(=O)Nc1ccc2c(c1)OCO2	x	x	18	-9	x	x	x
Cc1ccc(S(=O)(=O)N/N=C\c2cc3c(cc2Br)OCO3)cc1	-2	-1	x	-1	-4	-2	x
CCOC(=O)c1c(C)[nH]c(C)c1C(=O)COC(=O)[C@@H]1CCCN1S(=O)(=O)c1ccc(Cl)cc1	-5	-3	9	x	76*	-9	-5%
COCc1cn(CC[C@H]2CC[C@H](NC(=O)Nc3ccc(Cl)cc3)[C@@H](CO)O2)nn1	x	x	-2	x	x	x	x
COc1ccc(CNC(=O)CCCn2nc(C)c([N+](=O)[O-])c2C)cc1OC	3	-2	-3	3	86*	0	8%
O=C(NCc1ccc(Cl)cc1)c1ccc(S(=O)(=O)N2CCCCC2)cc1	7	5	-3	-9	53*	-15	0%
Cc1cc(NS(=O)(=O)c2ccc(NC(=O)CSc3nnc(-c4ccncc4)n3Cc3ccco3)cc2)nc(C)n1	-3	1	x	x	56*	x	-1%
CCCc1cc(=O)[nH]c(SCc2cc(=O)oc3cc(C)c(C(C)C)cc23)n1	-1	-3	0	7	78*	-3	-4%
O=c1[nH]nc(Br)c(=O)n1C(c1ccccc1)c1ccccc1	-4	1	3	0	51*	-7	-5%
CCOc1cc(N2CCOCC2)c(OCC)cc1NC(=O)COC(=O)c1cc(C)cc(C)c1	28	20	4	1	1	11	x
O=C(C[C@@H]1C=C[C@@H](NC(=O)Nc2ccc3c(c2)OCO3)[C@@H](CO)O1)NCc1ccc(Cl)cc1	x	x	-1	x	x	x	x
COc1ccc(/C=C/C(=O)OCC(=O)NCC2CCCO2)cc1 (stereo unspecified)	4	0	1	3	54*	4	2%
CCCNC(=O)N1C[C@H](C)[C@H](OC)CN(C)C(=O)c2ccc(NC(=O)CC)cc2OC[C@H]1C	x	x	2	-4	x	x	x
O=C(N/N=C/c1ccc(N2CCOCC2)c([N+](=O)[O-])c1)c1ccc(F)cc1	-1	6	x	3	0	3	x
COc1ccc(N2CCOCC2)c(NC(=O)c2ccc3c(c2)OCO3)c1	-4	-3	-2	-11	53*	-4	-1%
COc1ccc(CN(C(=O)c2cccc(OC)c2)C2CCS(=O)(=O)C2)cc1 (stereo unspecified)	-6	-6	-1	-1	52*	-2	-3%
COC(=O)c1cccc(-c2ccc(C(c3c(C)[nH][nH]c3=O)c3c(C)[nH][nH]c3=O)o2)c1	1	2	16	-1	107*	-13	-5%
C/C=C/c1ccc2c(c1)[C@H]1[C@H](CCN1C(=O)Cc1cccnc1)[C@@H](CO)N2C	x	x	-22	2	x	x	x
Cc1cc(C)cc(Nc2nc3c(S(=O)(=O)c4ccccc4)nnn3c3ccccc23)c1	19	26	2	18	-2	-1	x
CO[C@H]1CN(C)C(=O)c2cc(NC(=O)C3CC3)ccc2OC[C@H](C)N(CCc2ccccc2)C[C@H]1C	x	x	x	4	x	x	x
O=C(Cc1ccc(Br)cc1)Nc1ncc([N+](=O)[O-])s1	6	10	2	-7	50*	-15	0%
Cc1cc(C)cc(NC(=O)C2C3C=CC4(O3)C2C(=O)N(CCCN2CCCC2)C4C(=O)NC2CCCC(C)C2C)c1 (stereo unspecified)	1	3	-9	7	50*	-7	3%
SMILES	NPR2 activator	GC-A act	CASP6 VEID inh	FN deposit inh	NSD2 inh	CaV13 ICDI inh	AlphaScreen art
COc1ccc(S(=O)(=O)NCC2CCCO2)cc1Cl (stereo unspecified)	-1	-1	0	4	-3	-2	x
Cc1ccccc1N1CC(C(=O)Nc2ccc(S(=O)(=O)N3CCOCC3)cc2)CC1=O (stereo unspecified)	3	0	0	2	85*	-4	-2%
C[C@@H]1CCCCO[C@@H](CN(C)S(=O)(=O)c2ccc(Cl)cc2)[C@@H](C)CN([C@@H](C)CO)C(=O)c2cc(NS(=O)(=O)c3cccs3)ccc2O1	x	x	1	-17	x	x	x
COC(=O)CN1C(=O)N/C(=C/c2ccc(C)o2)C1=O	0	2	6	-7	-2	-5	x
O=S(=O)(c1ccc(-c2nnco2)cc1)N1CCCCC1	4	3	0	0	93*	-7	-1%
CC1(C)NC(=O)N(CCCOc2ccccc2Br)C1=O	3	3	x	-5	70*	-6	-2%
COc1ccc2nc(C)cc(SCC(=O)N/N=C/c3ccc(O)c(O)c3)c2c1	2	-6	8	x	66*	-6	-13%
COCCNC(=O)C[C@H]1C[C@@H]2c3cc(NC(=O)Nc4ccccc4F)ccc3O[C@@H]2[C@@H](CO)O1	x	x	x	-19	x	x	x
C[C@@H]1CN([C@H](C)CO)C(=O)Cc2cc(NC(=O)c3ccncc3)ccc2O[C@H]1CN(C)C(=O)Nc1cccc2ccccc12	x	x	-1	10	x	x	x
C[C@H]1CN([C@@H](C)CO)C(=O)c2cc(NC(=O)CCCN(C)C)ccc2O[C@H]1CN(C)C(=O)Nc1ccc2c(c1)OCO2	x	x	-2	4	x	x	x
Cc1noc(C)c1S(=O)(=O)Nc1ccc2c(c1)C(=O)N([C@H](C)CO)C[C@H](C)[C@H](CN(C)Cc1ccc(-c3ccccc3)cc1)O2	x	x	-3	x	x	x	x
CCOC(=S)SCC(=O)Nc1nc(C)c(C)s1	5	2	0	0	51*	-4	-2%
O=C(C=Cc1ccccc1)c1cc(Br)ccc1O	-6	-14	-1	-11	54*	-12	-5%
O=C1c2ccccc2-c2nc3ccccc3nc21	-2	4	x	-4	12	-4	x
COc1ccc(S(=O)(=O)Nc2ccc3c(c2)CC(=O)N([C@H](C)CO)C[C@H](C)[C@H](CN(C)Cc2ccncc2)O3)cc1	x	x	-2	0	x	x	x
Cc1cc(C)cc(NC(=O)Nc2ccc3c(c2)C(=O)N(C)[C@H]2CC[C@@H](CC(=O)O)O[C@H]2CO3)c1	x	x	x	-9	x	x	x
O=C(Cc1csc(-c2ccccc2)n1)NCc1ccc(F)cc1	0	2	x	-1	0	-3	x
Cc1cc(C)nc(/N=C(\NC(=O)C(C)(C)C)Nc2ccccc2)n1	3	-4	0	-8	-7	-18	x

Source: PubChem BioAssay
